Here are results for 18 compounds from ChEMBL document CHEMBL2375243, “Synthesis and antioxidant properties of substituted 2-phenyl-1H-indoles” (Bioorg Med Chem Lett, 2013).

Calls of active or inactive are those of the source. The calls are words filed in the database; no cut-off is given here.

Experiment [1] relates to Radical scavenging activity. The experiment can be described thus: Antioxidant activity of the compound assessed as DPPH free radical scavenging activity at 1 mM after 30 mins by spectrophotometric analysis relative to control. In kind it is functional. The method in brief: (§1)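 Free-radical scavenging measured as bleaching of the stable radical DPPH at 517 nm. Tested at 1 mM and 0.1 mM, melatonin as positive control. Results are % mean inhibition, average of at least triplicate analyses.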
Background: The DPPH test is a chemical assay of radical scavenging.

Experiment [2] relates to Radical scavenging activity. The experiment is described as follows: Antioxidant activity of the compound assessed as DPPH free radical scavenging activity at 0.1 mM after 30 mins by spectrophotometric analysis relative to control. It counts as functional. The procedure, abridged: as §1
Experiment [3] in a line: Antioxidant activity of the compound assessed as inhibition of xanthine-xanthine oxidase-mediated superoxide radical formation at 1 mM after 3 mins by NBT reduction assay relative to control. In kind it is functional. The method in brief: (§2)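 Superoxide anion generated by xanthine/xanthine oxidase and detected spectrophotometrically by nitroblue tetrazolium reduction. Test concentrations 1 mM and 0.1 mM, melatonin as positive control. Values are % mean inhibition from at least triplicate determinations.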

Experiment [4] can be described thus: Antioxidant activity of the compound assessed as inhibition of xanthine-xanthine oxidase-mediated superoxide radical formation at 0.1 mM after 3 mins by NBT reduction assay relative to control. In kind it is functional. The procedure, abridged: as §2
The subject of experiment [5] is Liver. The experiment can be described thus: Antioxidant activity in Wistar rat liver assessed as inhibition of Fe2+/ascorbate-induced lipid peroxidation at 0.1 mM after 1 hr by TBARS assay relative to control. It counts as functional, tissue-based. The method in brief: (§3)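 Lipid peroxidation assay: MDA formation measured with thiobarbituric acid. Tested at 1 mM and 0.1 mM, melatonin as positive control. Values are % mean inhibition from at least triplicate analyses.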

The test system of experiment [6] is Liver. The experiment can be described thus: Antioxidant activity in Wistar rat liver assessed as inhibition of Fe2+/ascorbate-induced lipid peroxidation at 1 mM after 1 hr by TBARS assay relative to control. It counts as functional, tissue-based. The method in brief: as §3

Broadly, the inhibition is the change of the read-out against control, counted positive when it falls. As to `Nc1ccc(-c2cc3ccc(F)cc3[nH]2)cc1`, the inhibition in experiment [1] amounted to 80%; in experiment [2] it was 65%; in experiment [3], 81%; in experiment [4], 35%; in the experiment with Liver [5], 22%; in the experiment with Liver [6], 35%.

With `COc1ccc(-c2cc3ccccc3[nH]2)cc1OC`, the inhibition came to 44% in experiment [1]; 12% in experiment [2]; 70% in experiment [3]; 12% in experiment [4]; 13% in the experiment on Liver [5]; 27% in the experiment on Liver [6].

For the compound `COc1ccc2[nH]c(-c3ccc(N)cc3)cc2c1`, the inhibition came out at 85% in experiment [1]; 69% in experiment [2]; 35% in experiment [3]; 14% in experiment [4]; 33% in the experiment on Liver [5]; 42% in the experiment with Liver [6].

With `Nc1ccc(-c2cc3cc(F)ccc3[nH]2)cc1`, the inhibition was determined as 28% in experiment [1]; 18% in experiment [2]; 35% in experiment [3]; 20% in experiment [4]; 17% in the experiment with Liver [5]; 19% in the experiment on Liver [6].

For the compound `COc1ccc(-c2cc3cc(F)cc(Cl)c3[nH]2)cc1`, the inhibition entry in experiment [1], in experiment [2] and in experiment [4] was “inactive” in each case. The results for the inhibition (in experiment [3]; in the experiment on Liver [5]; in the experiment with Liver [6]) were 32%, 6% and 33%, respectively.

For the compound `Nc1ccc(-c2cc3cc(Cl)ccc3[nH]2)cc1`, the inhibition is 70% in experiment [1]; 23% in experiment [2]; 22% in experiment [3]; 30% with Liver [5]; 31% in the experiment with Liver [6]. Also, the inhibition entry in experiment [4] is “inactive”.

For the compound `Nc1ccc(-c2cc3ccccc3[nH]2)cc1`, the inhibition was determined as 74% in experiment [1]; 43% in experiment [2]; 30% in experiment [3]; 16% in experiment [4]; 13% with Liver [5]; 26% with Liver [6].

In the case of `COc1cc(-c2cc3ccccc3[nH]2)cc(OC)c1OC`, the inhibition in experiment [1] came out at 35%; in experiment [2], 9%; in experiment [3], 42%; in experiment [4], 13%; with Liver [5] it was 33%; in the experiment with Liver [6], 28%.

Regarding `Nc1ccc(-c2cc3cccc(F)c3[nH]2)cc1`, the inhibition in experiment [1] was 77%; in experiment [2], 43%; in experiment [3], 23%; in experiment [4], 15%; with Liver [5] it was 26%; in the experiment on Liver [6], 30%.

On to `COc1ccc(-c2cc3cc(F)ccc3[nH]2)cc1OC`, for which the inhibition in experiment [1] is 21%; in experiment [2], 2%; in experiment [3] it was 51%; in the experiment on Liver [5], 10%; in the experiment with Liver [6] it was 24%. In experiment [4], the inhibition result was “inactive”.

Regarding `Nc1ccc(-c2cc3c(Cl)cccc3[nH]2)cc1`, the inhibition was determined as 69% in experiment [1]; 44% in experiment [2]; 18% in experiment [3]; 30% in the experiment with Liver [5]; 30% with Liver [6]. In addition, the inhibition result in experiment [4] was “inactive”.

In the case of `COc1ccc(-c2cc3ccccc3[nH]2)cc1`, the inhibition in experiment [1] amounted to 38%; in experiment [2] it was 6%; in experiment [3], 43%; in experiment [4], 12%; in the experiment on Liver [5], 14%; in the experiment on Liver [6] it was 24%.

In the case of `COc1cc(-c2cc3cc(F)ccc3[nH]2)cc(OC)c1OC`, the inhibition in experiment [1] is 23%; in experiment [2], 3%; in experiment [3] it was 50%; in experiment [4], 9%; in the experiment with Liver [5], 10%; in the experiment with Liver [6] it was 19%.

For `O=[N+]([O-])c1ccc(-c2cc3cc(F)cc(Cl)c3[nH]2)cc1`, the inhibition in experiment [1] was determined as 5%; in experiment [3], 39%; in the experiment on Liver [5], 5%; in the experiment on Liver [6], 20%. The inhibition entry in experiment [2] and in experiment [4] was “inactive” each time.

For the compound `COc1ccc2[nH]cc(CCNC(C)=O)c2c1`, the inhibition in experiment [1] was found to be 98%; in experiment [2] it was 81%; in experiment [3] it was 75%; in experiment [4], 19%; in the experiment with Liver [5] it was 45%; with Liver [6] it was 85%.

`COc1ccc(-c2cc3cc(F)cc(Cl)c3[nH]2)cc1OC`: the inhibition in experiment [1] is 10%; in experiment [3] it was 39%; in the experiment on Liver [5], 13%; in the experiment with Liver [6], 24%. Moreover, the inhibition result in experiment [2] and in experiment [4] was “inactive” in each case.

For the compound `COc1ccc(-c2cc3cc(F)ccc3[nH]2)cc1F`, the inhibition result in experiment [1], in experiment [2], in experiment [3] and in experiment [4] was “inactive” throughout. Also, the inhibition in the experiment on Liver [5] was found to be 7%; in the experiment with Liver [6] it was 13%.

For the compound `Nc1ccc(-c2cc3ccc(Cl)cc3[nH]2)cc1`, the inhibition was 77% in experiment [1]; 50% in experiment [2]; 20% in experiment [3]; 17% in experiment [4]; 35% in the experiment on Liver [5]; 35% with Liver [6].
